Measurements published in ChEMBL document CHEMBL1127826, “Inhibitors of acyl-CoA:cholesterol acyltransferase (ACAT). 7. Development of a series of substituted N-phenyl-N'-[(1-phenylcyclopentyl)methyl]ureas with enhanced hypocholesterolemic activity” (J Med Chem, 1994).

How the values were obtained:
[1] = target: T1, Acyl-CoA:cholesterol acyltransferase (Oryctolagus cuniculus, UniProt Q95214); test: Tested for in vitro inhibition against Acyl coenzyme A:cholesterol acyltransferase of intestinal microsomes in cholesterol-fed rabbits; design: species or system Microsome
T1 sequence (Q95214 whole entry): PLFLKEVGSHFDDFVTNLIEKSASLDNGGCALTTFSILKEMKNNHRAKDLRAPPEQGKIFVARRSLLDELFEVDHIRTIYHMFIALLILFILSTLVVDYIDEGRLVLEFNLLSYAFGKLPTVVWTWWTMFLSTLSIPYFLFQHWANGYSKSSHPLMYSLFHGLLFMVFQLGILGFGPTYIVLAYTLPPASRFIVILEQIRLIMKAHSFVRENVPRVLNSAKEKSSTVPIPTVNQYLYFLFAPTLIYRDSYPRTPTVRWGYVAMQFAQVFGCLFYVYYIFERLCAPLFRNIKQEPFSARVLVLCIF
Outline: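 Microsomes were prepared from intestine of cholesterol-fed rabbits. ACAT activity was measured using [1-14C]oleoyl-CoA as substrate. Each determination was run in triplicate.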

Rattus norvegicus [2] = organism: Rattus norvegicus; test: Percent change in total cholesterol in peanut oil (5.5%) - cholic acid (0.3%) - Cholesterol (1.5%) fed rats after a single dose; format: functional
Outline: (§1)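 Male Sprague-Dawley rats (200-225 g), n=5-7/group, given a single oral dose at 4 p.m. as a suspension in 1.5% CMC/0.2% Tween-20 in water (50 mg/kg); controls received vehicle alone. The rats then had free access to chow with peanut oil, cholesterol and cholic acid. At 8 a.m. next day they were bled by cardiac puncture under ether, and serum total cholesterol was measured as % change versus controls (unpaired two-tailed t-test).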

[3] = Compound was evaluated for the distribution coefficient at pH 7.4; format: physicochemical; settings: octanol/water, read-out: logD
Rattus norvegicus [4] = test: Compound was evaluated for the percentage change in total cholesterol in peanut oil (5.5%)-cholic acid (0.3%)-cholesterol (1.5%)-fed rats at 30 mg/kg; format: functional
Rattus norvegicus [5] = organism: Rattus norvegicus; test: Percent change in total cholesterol in peanut oil (5.5%)-, cholic acid (0.3%)-, Cholesterol (1.5%)-fed rats after a single dose.; format: functional; outline: as §1
[6] = Solubility at 0.1 N HCl; format: physicochemical; settings: read-out: S
[7] = Solubility at pH 4.0; format: physicochemical; settings: buffer
[8] = Solubility at pH 7.4; format: physicochemical; settings: buffer
[9] = Compound was evaluated for the distribution coefficient at pH 1.0; format: physicochemical; settings: octanol/water
[10] = Compound was evaluated for the distribution coefficient at pH 4.0; format: physicochemical; settings: octanol/water
Rattus norvegicus [11] = test: Compound was evaluated in experiment 1 for Change in High density lipoproteins at 0.3 (mg/kg) dose; format: functional
Outline: (§2)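 Chronic model in male Sprague-Dawley rats (200-225 g). Rats were fed chow with peanut oil 5.5%, cholesterol 1.5% and cholic acid ad libitum for 2 weeks. Test article was given by gavage once daily (morning) in the second week, as a CMC/Tween aqueous suspension. Blood was taken by cardiac puncture under ether 24 h after the last dose. Plasma total, HDL and nonHDL cholesterol were measured with an Abbott VP analyzer using dextran sulfate precipitation, reported as mg/dL and % change from control. Controls were cholesterol-fed rats and rats switched to chow in week 2.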

Rattus norvegicus [12] = test: Compound was evaluated in experiment 1 for Change in High density lipoproteins at 1.0 (mg/kg) dose; format: functional; outline: as §2
Rattus norvegicus [13] = test: Compound was evaluated in experiment 1 for Change in total cholesterol at 0.3 (mg/kg) dose; format: functional; outline: as §2
Rattus norvegicus [14] = test: Compound was evaluated in experiment 1 for Change in total cholesterol at 1.0 (mg/kg) dose; format: functional; outline: as §2
Rattus norvegicus [15] = test: Compound was evaluated in experiment 1 for Change in total cholesterol at 10 (mg/kg) dose; format: functional; outline: as §2
Rattus norvegicus [16] = test: Compound was evaluated in experiment 1 for Change in total cholesterol at 3.0 (mg/kg) dose; format: functional; outline: as §2
Rattus norvegicus [17] = test: Compound was evaluated in experiment 1 for Change in High density lipoproteins at 10 (mg/kg) dose; format: functional; outline: as §2
Rattus norvegicus [18] = test: Compound was evaluated in experiment 1 for Change in High density lipoproteins at 3.0 (mg/kg) dose; format: functional; outline: as §2
Rattus norvegicus [19] = test: Compound was evaluated in experiment 1 for change in non High density lipoprotein at the doses at 0.3 (mg/kg) dose; format: functional; outline: as §2
Rattus norvegicus [20] = test: Compound was evaluated in experiment 1 for change in non High density lipoprotein at the doses at 10 (mg/kg) dose; format: functional; outline: as §2
Rattus norvegicus [21] = test: Compound was evaluated in experiment 1 for change in non High density lipoprotein at the doses at 3.0 (mg/kg) dose; format: functional; outline: as §2
Rattus norvegicus [22] = test: Compound was evaluated in experiment 1 for change in non High density lipoprotein at the doses at 1.0 (mg/kg) dose; format: functional; outline: as §2
Rattus norvegicus [23] = test: Compound was evaluated in experiment 1 for High density lipoproteins at 0.3 (mg/kg) dose; format: functional; outline: as §2
Rattus norvegicus [24] = test: Compound was evaluated in experiment 1 for High density lipoproteins at 1.0 (mg/kg) dose; format: functional; outline: as §2
Rattus norvegicus [25] = test: Compound was evaluated in experiment 1 for High density lipoproteins at 10 (mg/kg) dose; format: functional; outline: as §2
Rattus norvegicus [26] = test: Compound was evaluated in experiment 1 for High density lipoproteins at 3.0 (mg/kg) dose; format: functional; outline: as §2
Rattus norvegicus [27] = test: Compound was evaluated in experiment 1 for non High density lipoproteins at 0.3 (mg/kg) dose; format: functional; outline: as §2
Rattus norvegicus [28] = test: Compound was evaluated in experiment 1 for non High density lipoproteins at 1.0 (mg/kg) dose; format: functional; outline: as §2
Rattus norvegicus [29] = test: Compound was evaluated in experiment 1 for non High density lipoproteins at 10 (mg/kg) dose; format: functional; outline: as §2
Rattus norvegicus [30] = test: Compound was evaluated in experiment 1 for non High density lipoproteins at 3.0(mg/kg) dose; format: functional; outline: as §2
Rattus norvegicus [31] = test: Compound was evaluated in experiment 1 for Total cholesterol at 0.3 (mg/kg) dose; format: functional; design: unit not given beside the values; outline: as §2
Rattus norvegicus [32] = test: Compound was evaluated in experiment 1 for Total cholesterol at 1.0 (mg/kg) dose; format: functional; design: unit not given beside the values; outline: as §2
Rattus norvegicus [33] = test: Compound was evaluated in experiment 1 for Total cholesterol at 10 (mg/kg) dose; format: functional; design: unit not given beside the values; outline: as §2
Rattus norvegicus [34] = test: Compound was evaluated in experiment 1 for Total cholesterol at 3.0 (mg/kg) dose; format: functional; design: unit not given beside the values; outline: as §2

Cc1ccc(C)c(C2(CNC(=O)Nc3c(C(C)C)cccc3C(C)C)CCCC2)c1
IC50 [1]: 39 nM
Delta TC (Rattus norvegicus [2]): -48%

CC(C)c1cccc(C(C)C)c1NC(=O)NCC1(c2cccc(CBr)c2)CCCC1
IC50 [1]: 44 nM
logD [3]: 5.23
Delta TC (Rattus norvegicus [2]): -26%

CC(C)c1cccc(C(C)C)c1NC(=O)NCC1(c2ccc(Br)cc2)CCCC1
IC50 [1]: 29 nM
Delta TC (Rattus norvegicus [2]): -59%

CC(C)c1cccc(C(C)C)c1NC(=O)NCC1(c2cccc(C(F)(F)F)c2)CCCC1
IC50 [1]: 27 nM
Delta TC (Rattus norvegicus [2]): -45%

Cc1cccc(C2(CNC(=O)Nc3c(C(C)C)cccc3C(C)C)CCCC2)c1
IC50 [1]: 15 nM
Delta TC (Rattus norvegicus [2]): -52%

CC(=O)OCCN(CCOC(C)=O)Cc1cccc(C2(CNC(=O)Nc3c(C(C)C)cccc3C(C)C)CCCC2)c1
IC50 [1]: 33 nM
logD [3]: 4.55
Delta TC (Rattus norvegicus [4]): -71%
Delta TC (Rattus norvegicus [5]): -35%

Cc1ccc(C2(CNC(=O)Nc3c(C(C)C)cccc3C(C)C)CCCC2)cc1
IC50 [1]: 25 nM
Delta TC (Rattus norvegicus [2]): -70%

CC(C)c1cccc(C(C)C)c1NC(=O)NCC1(c2ccc(N(C)C)cc2)CCCC1 [NEVANIMIBE]
solubility [6]: < 10 µg/mL
solubility [7]: < 10 µg/mL
solubility [8]: < 10 µg/mL
logD [9]: 2.18
logD [10]: 2.89
logD [3]: 5.59
Delta TC (Rattus norvegicus [5]): -65%

CC(C)c1cccc(C(C)C)c1NC(=O)NCC1(c2cccc(CC#N)c2)CCCC1
IC50 [1]: 24 nM
logD [3]: 3.61
Delta TC (Rattus norvegicus [5]): -31%

CC(C)c1cccc(C(C)C)c1NC(=O)NCC1(c2cccc(CN3CCOCC3)c2)CCCC1
logD [3]: 4.37
Change HDL -C (Rattus norvegicus [11]): 16%
Change HDL -C (Rattus norvegicus [12]): 10%
Change TC (Rattus norvegicus [13]): -24%
Change TC (Rattus norvegicus [14]): -13%
Change TC (Rattus norvegicus [15]): -63%
Change TC (Rattus norvegicus [16]): -31%
Delta TC (Rattus norvegicus [4]): -70%
Delta TC (Rattus norvegicus [5]): -47%
Change HDL -C (Rattus norvegicus [17]): 162%
Change HDL -C (Rattus norvegicus [18]): 40%
Change non HDL-C (Rattus norvegicus [19]): -26%
Change non HDL-C (Rattus norvegicus [20]): -71%
Change non HDL-C (Rattus norvegicus [21]): -33%
Change non HDL-C (Rattus norvegicus [22]): -14%
HDL-C (Rattus norvegicus [23]): 14
HDL-C (Rattus norvegicus [24]): 13
HDL-C (Rattus norvegicus [25]): 30
HDL-C (Rattus norvegicus [26]): 16
Non-HDL-C (Rattus norvegicus [27]): 224
Non-HDL-C (Rattus norvegicus [28]): 260
Non-HDL-C (Rattus norvegicus [29]): 84
Non-HDL-C (Rattus norvegicus [30]): 202
TC (Rattus norvegicus [31]): 237
TC (Rattus norvegicus [32]): 273
TC (Rattus norvegicus [33]): 118
TC (Rattus norvegicus [34]): 218
